The values below come from ChEMBL document CHEMBL4513216, “Probing the Open Global Health Chemical Diversity Library for Multistage-Active Starting Points for Next-Generation Antimalarials” (ACS Infect Dis, 2020).

This data set in a line: Toxicity liver stage against HepG2, at 10uM. It counts as cell-based. Details: test concentration 10 uM, cell line HepG2-A16-CD81EGFP. The settings on record: human, HepG2-A16-CD81EGFP cells; read-out: INHIBITION
A digest of the protocol:
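Uninfected HepG2-A16-CD81EGFP cells, 3 × 10^3 per well, 1536-well, plated on prespotted compound at 10 μM final, parasite-free screening media added to match infected plates; puromycin 10 μM positive, DMSO 0.5% negative; run in parallel with 48 h PbLuc assay at 37 °C, 5% CO2; viability by CellTiter-Glo luminescence, normalized to controls.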
As to `CC(C)Cn1ncc(C(=O)NS(=O)(=O)c2ccccc2)c1C1CC1`, the cytotoxicity at 10 µM was 2.35%.

On to `CCOC1CCCN(C(=O)c2[nH]nc(C)c2Br)C1` (stereo unspecified), for which the cytotoxicity at 10 µM worked out at 0.966%. Under `Cc1cccc(CC2COCCN(Cc3nccn3C)C2)n1` (stereo unspecified) stands 1.61%; under `COCCn1ccnc1C1CCCN(c2ncnc3c2CCC3)C1` (stereo unspecified), 1.66%. Consider `CC(C)N1[C@H](Cn2cncn2)C[C@@H]2CN(Cc3cccs3)CC[C@@H]21`, for which the cytotoxicity at 10 µM was -109%. Under `CCCc1noc(CCC(=O)N2CCCC2c2ccncc2)n1` (stereo unspecified) stands -2.42%; under `Cn1cnc2c1CCN(Cc1csc(-c3ccc(F)cc3)n1)C2`, -4.78%.

In the case of `Cc1nc(CN2CCN(C(=O)C(c3ccccc3C)N(C)C)CC2)no1` (stereo unspecified), the cytotoxicity at 10 µM is 1.06%.

As to `CN(C)C(=O)N1CC(C(=O)NCC2CC2)C2(CCOCC2)C1` (stereo unspecified), the cytotoxicity at 10 µM was -95.1%. With `O=C(NC1CC1)C1CNCCN1C(=O)CCc1ccc2c(c1)OCO2` (stereo unspecified), the cytotoxicity at 10 µM was -0.766%.

`Fc1cccnc1O[C@@H]1CN(Cc2ccccn2)[C@@H]2CCCO[C@@H]21`: the cytotoxicity at 10 µM amounted to 1.71%. Under `Cn1nnc2c1C(COCc1ccccn1)CN(Cc1ccoc1)C2` (stereo unspecified) stands 5.94%; under `CNC(=O)CN(C)Cc1ccc(F)cc1Cl`, -2.9%; under `O=c1[nH][nH]c2cn(-c3ccc(Br)cc3)c(=O)n12`, -11.8%. Under `CC(C)(C)NC(=O)c1ccc(COCC(F)(F)F)o1` stands -0.585%; under `CC(=O)c1cccc(NC(=O)NCCOCC2CC2)c1`, 5.11%. For the molecule `CCC(=O)N1CC[C@H]2C(=O)N(Cc3ccc(OC)cc3)CCO[C@H]2C1`, the cytotoxicity at 10 µM was -114%.

As to `COc1nc(N2CCNCC2)ncc1Br`, the cytotoxicity at 10 µM was 5.2%. Under `O=C(Nc1cnccn1)[C@H]1CC[C@@H]2[C@@H](CCN2Cc2ccccn2)O1` stands -139%; under `CCO[C@H]1CN(C(=O)c2ccc3c(c2)OCO3)[C@@H]2COC[C@H]12`, -130%; under `CCN(C)c1ncnc2c1CCN(C(=O)N(C)C)CC2`, -0.0197%. `O=C(c1cc(=O)[nH]c(=O)[nH]1)N1CCCCC1c1nc2cc(F)ccc2[nH]1` (stereo unspecified): the cytotoxicity at 10 µM was -9.64%. Under `Cc1cc(C[C@@H]2CCC[C@H]2NCc2ccccc2F)on1` stands -6.19%; under `CC(C)c1noc(CCC(=O)NCC2CCC(C(N)=O)CC2)n1` (stereo unspecified), -31.6%. As for `CCc1nc(CC)n(CC(=O)N(C)CC(F)(F)F)n1`, the cytotoxicity at 10 µM was found to be 2.19%. With `CC(=O)N1CCC(c2cncc(Cl)n2)CC1` the figure was 3.8%.

`Cc1nc(NCCc2ccc(Cl)cc2)cc(C(=O)N2CCOCC2)n1`: the cytotoxicity at 10 µM is -4.78%.

On to `O=C(c1ccncc1)N1CCn2c(nnc2-c2ccccc2)C1`, for which the cytotoxicity at 10 µM was 4.45%. As to `NC(=O)c1ccc(NC(=O)Cn2cc(-c3ccccc3)ncc2=O)cc1`, the cytotoxicity at 10 µM amounted to 4.6%. Under `Cc1nc(CSCc2ccc(OCC(F)(F)F)nc2)no1` stands -2.34%; under `Cc1cnc2n(c1=O)C(CC(=O)NCc1ccccc1Cl)CS2` (stereo unspecified), -7.86%; under `COCC(=O)N1CCCN(Cc2cc(O)c3ccccc3n2)CC1`, 4.02%. For the molecule `Cc1ccc(S(=O)(=O)Nc2c(C)nn(C)c2C)cc1C`, the cytotoxicity at 10 µM was determined as 12.9%. With `CCCn1c(O)nnc1SCC1OCCc2ccccc21` (stereo unspecified) the figure was 4.32%; with `O=C(CN(Cc1cccnc1)CC1CCCO1)Nc1ccc(F)cc1` (stereo unspecified), -10.7%. Under `O=C(Cc1ccc(F)cc1Cl)N[C@@H]1CCNC[C@H]1O` stands -0.918%.

Consider `NC(=O)COc1ccc(CNCc2ccc(Cl)c(F)c2)cc1`, for which the cytotoxicity at 10 µM is -3.64%.

Take `CN(C)c1ccc(C(=O)N2CCN(CC(C)(C)O)CC2)nn1`: the cytotoxicity at 10 µM was -13.3%.

On to `N#Cc1ccc(CC(=O)N2CCC(Nc3cccnn3)CC2)cc1`, for which the cytotoxicity at 10 µM is -4.11%. Under `CN1CCCC2(CCN(C(=O)Cn3ncc4ccccc4c3=O)C2)C1=O` (stereo unspecified) stands 1.57%.

Consider `COc1cccc(N2CC3(CCN(c4cc(OC)ncn4)C3)CC2=O)c1` (stereo unspecified), for which the cytotoxicity at 10 µM amounted to 21.7%. With `O=C1CCC(=O)N1c1nn(Cc2ccccc2Cl)cc1Cl` the figure was -6.69%; with `CCSCCC(=O)Nc1ncn(CC(=O)NCc2ccccc2)n1`, 20%.

`Cc1ccc(-c2noc(CN3CC(n4cc(C)cn4)C3)n2)cc1`: the cytotoxicity at 10 µM is -3.86%. With `CC(C)c1cc(N2CCC(NS(C)(=O)=O)CC2)n2nccc2n1`, the cytotoxicity at 10 µM was 0.324%.

Take `CCc1nc(N2CCCC(CO)(CCOC)C2)ncc1C` (stereo unspecified): the cytotoxicity at 10 µM is 4.93%.

`COc1ccccc1CC1CCCN(CCN2CCOC2=O)C1` (stereo unspecified): the cytotoxicity at 10 µM amounted to 6.93%. `CCS(=O)(=O)c1ccc(NCc2csc(C(C)C)n2)cc1`: the cytotoxicity at 10 µM stood at 8.73%. Under `COCCN(C(=O)c1ccccn1)c1nc2c(s1)CCc1c-2cnn1C` stands -13.8%; under `CCc1cc(N2CCNCC2)n2nc(C)c(C)c2n1`, -2.59%. With `Cc1cc(-c2cc(C3CCOC3)c(C#N)c(N)n2)ccc1Cl` (stereo unspecified) the figure was -0.611%; with `CN(CC(O)COc1ccc(C(F)(F)F)cc1)C(=O)Nc1nncs1` (stereo unspecified), -11.1%.

As for `CCOc1cccc(C(=O)NCCC(=O)Nc2ccncc2)c1`, the cytotoxicity at 10 µM was 2.37%. Take `CCn1cc(NC(=O)C2CCC(=O)N2Cc2ccco2)cn1` (stereo unspecified): the cytotoxicity at 10 µM is -0.607%. For the molecule `CN1CC(Oc2ccc(Cl)cc2)=NC(SCC(=O)c2ccccc2)=N1`, the cytotoxicity at 10 µM is -0.731%. Regarding `CN(Cc1ccsc1)C(=O)c1n[nH]c(N)c1-c1ccccc1`, the cytotoxicity at 10 µM is -6.27%. For `Cc1nc(Nc2nnc(C)s2)cc(C2CCCN2C)n1` (stereo unspecified), the cytotoxicity at 10 µM came to 8.67%. Under `C=C(C)COc1ccccc1CN1CCC(C(=O)NCC)C1` (stereo unspecified) stands 11.6%; under `CCCS(=O)(=O)N1CCO[C@H]2[C@H](OCc3ccccn3)CC[C@@H]21`, -9%. For `C[C@@H]1CN(C(=O)CCCN2CCOCC2)CC[C@@]1(O)C1CCC1`, the cytotoxicity at 10 µM is -2.95%. Under `CCN(CC)CC1CCN(Cc2ncc(C(C)(C)C)o2)CC1` stands -7.22%; under `Cc1cccc(-n2ncc(C(=O)N3CCn4c(C)nnc4C3)c2C)c1`, 2.14%.

For `CCOCc1ccccc1NC(=O)NC1CCN(CC(F)(F)F)C1` (stereo unspecified), the cytotoxicity at 10 µM was found to be 1.81%. With `COc1ccc(CC(=O)N2CCCC2Cn2cc(C)cn2)cc1OC` (stereo unspecified), the cytotoxicity at 10 µM was -17.9%.

Turning to `c1ccc2oc(N3CCCC3Cn3cncn3)nc2c1` (stereo unspecified), the cytotoxicity at 10 µM is -14.4%. Consider `CC(C)(C)c1cn2nc(N3CCCCC3Cn3cncn3)sc2n1` (stereo unspecified), for which the cytotoxicity at 10 µM was -4.61%. As for `NC(=O)C(NC(=O)c1cc(Br)c[nH]1)c1ccccc1` (stereo unspecified), the cytotoxicity at 10 µM stood at 0.172%. As to `CCc1nc(C2CCCN2C(=O)c2ccc3c(c2)[nH]c(=O)n3C)no1` (stereo unspecified), the cytotoxicity at 10 µM turned out to be 1.04%.

With `CC(=O)NCCNC(=O)c1ccc(C)c(-n2cccc2)c1`, the cytotoxicity at 10 µM was -2.04%. For `COc1c(C2CCCN2C(=O)c2c(C)noc2C)c(C)nn1C` (stereo unspecified), the cytotoxicity at 10 µM is 0.471%. Regarding `Cc1nc(CN2CCC(c3nc4cc(Cl)ccc4o3)CC2)oc1C`, the cytotoxicity at 10 µM is -8.56%.

As to `Cn1cnnc1C1CCN(c2nc3ccccc3o2)CC1`, the cytotoxicity at 10 µM came to 14.1%. As for `Cc1cccc(CS(=O)(=O)CC(=O)NCCCOC(C)C)c1`, the cytotoxicity at 10 µM is -5.15%. Under `CC(C)Oc1cccc(CC(=O)N(CC(N)=O)C2CCCC2)c1` stands -2.09%. Under `CCOc1ncccc1CNCc1c(C(C)C)nn(C)c1N(C)C` stands -8.19%; under `CN(Cc1ccco1)C(=O)[C@@]12CNC[C@@H]1CN(C1CCCC1)C2`, 3.75%.

Consider `Cc1ccc(NC2CCN(C(=O)CCCc3ccccn3)CC2)nn1`, for which the cytotoxicity at 10 µM turned out to be 16.4%. Under `Cc1ccc(=O)n(CC2(O)CCN(Cc3cc(C)c(O)c(C)c3)CC2)n1` stands 1.7%; under `Cc1nn(CCC(=O)NC(C(=O)O)c2c(C)n[nH]c2C)c(C)c1C` (stereo unspecified), -2.72%; under `CCOc1ccnc(N2CCN(CCOC)CC2)n1`, 4.49%. Consider `CC[C@H](C)[C@@H](CO)NC(C)Cc1ccc(F)cc1` (stereo partly specified), for which the cytotoxicity at 10 µM is -6.27%. Consider `Cc1cn[nH]c1C1CCCCN1C(=O)CCc1ccc(F)cc1` (stereo unspecified), for which the cytotoxicity at 10 µM stood at 1.52%. Under `CC1=C(C#N)C(=O)NC(=O)/C1=C\c1c(C)[nH]n(-c2ccc(Cl)cc2)c1=O` stands -8.94%; under `CC(=O)N(C)c1nc(CN2CCOC(Cn3cc(C)cn3)C2)cs1` (stereo unspecified), -7%. Under `CN(Cc1ccc(-n2cccn2)cc1)c1nc(N)nc2c1CCNCC2` stands 6.99%; under `N#CCc1ccc(NC(=O)CNc2ccc(Br)cc2F)cc1`, 0.997%. With `CCN1CCOCC12CCN(C(=O)C1CCCC1)CC2` the figure was -0.272%; with `c1cc(-c2noc(C3CCC3)n2)cc(N2CCCCC2)n1`, -1.39%.

In the case of `Cc1ccc(NC(=O)CNC(C)CN2CCCCC2)c(F)c1` (stereo unspecified), the cytotoxicity at 10 µM is -51.6%.

Turning to `COC(=O)c1c(C(F)(F)F)cnc(OC)c1Cl`, the cytotoxicity at 10 µM stood at 7.03%.

`CC(C)c1ccc(C(C)NC(=O)N2CCC(n3cncn3)CC2)cc1` (stereo unspecified): the cytotoxicity at 10 µM is -6.18%. With `CCC[C@H]1CN(Cc2nccn2C)C[C@@H]1NC(=O)C1(COC)CCC1` the figure was -3.7%; with `Cn1cc(CNC2CCCN(Cc3noc(C4CC4)n3)C2)cn1` (stereo unspecified), -9.52%. For the molecule `Cc1ccc(N2CC[C@H]3CO[C@H](CN(C)Cc4ccco4)[C@H]3C2)nn1`, the cytotoxicity at 10 µM amounted to 8.35%.

Turning to `CC(=O)NCCNC(=O)CN1CCOC(Cn2cc(C)cn2)C1` (stereo unspecified), the cytotoxicity at 10 µM is -4.44%. Under `C[C@H](N)C(=O)N1CCC(c2[nH]ncc2-c2ccccc2)CC1` stands 2.4%.
